Columns and labels:
[1] = molecular target: T1, Human immunodeficiency virus type 1 integrase (Human immunodeficiency virus 1, UniProt Q7ZJM1); assay: (§1) Compound concentration required to reduce HIV-1 Integrase 3'-processing activity by 50%
[2] = species: Homo sapiens; assay: Fold increase in protein-linked DNA breaks (PLDB) with respect to untreated controls.; assay type: functional
Method in brief: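 KB cells labeled with [14C]thymidine (0.75 μCi/mL) for 48 h, trypsinized, resuspended at 3×10^5/mL, preincubated 1 h at 37 °C. […] Protein-linked DNA breaks quantified by K-SDS coprecipitation after SDS lysis, needle shearing, 65 °C incubation and 100 mM KCl precipitation. Expressed relative to untreated controls.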

[3] = test system: KB; assay: Compound concentration required to reduce the exponential growth of KB cells by 50%; assay type: functional; settings: Homo sapiens
[4] = test system: MT4; assay: Compound concentration required to reduce the exponential growth of MT-4 cells by 50%; assay type: functional; settings: Homo sapiens
Method in brief: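 Lymphoid MT-4 cells in suspension culture, grown at 37 °C under 5% CO2 in RPMI 1640 with 10% FCS, penicillin G and streptomycin, and checked for mycoplasma. Compounds were dissolved in DMSO as a 200 mM stock, then diluted. Cytotoxicity was read as viability of mock-infected cells by MTT. The CC50 is the concentration reducing exponential cell growth by 50%.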

[5] = molecular target: T1, Human immunodeficiency virus type 1 integrase; assay: as §1; remark: listed apart in the source
Method in brief: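 His-tagged HIV-1 IN expressed in E. coli BL21(DE3), Ni-purified with 5 mM CHAPS. Released GT dinucleotide recovered by DEAE filtration and counted. Mean of three independent determinations.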

T1 sequence (Q7ZJM1 whole entry): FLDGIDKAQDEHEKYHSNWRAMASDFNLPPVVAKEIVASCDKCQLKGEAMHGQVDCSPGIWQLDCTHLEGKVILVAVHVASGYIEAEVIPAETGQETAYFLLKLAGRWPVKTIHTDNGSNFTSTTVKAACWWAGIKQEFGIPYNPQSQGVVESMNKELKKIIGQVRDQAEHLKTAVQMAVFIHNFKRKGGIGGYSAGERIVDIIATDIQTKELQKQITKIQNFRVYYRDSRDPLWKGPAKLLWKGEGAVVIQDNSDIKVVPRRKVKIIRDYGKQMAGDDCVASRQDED

| SMILES | IC50 ([1]; read-out: IC50) [µM] | Fold increase [2] | CC50 [3] [µM] | CC50 [4] [µM] | IC50 [1] [µg/mL] | IC50 [5] [µM] |
| --- | --- | --- | --- | --- | --- | --- |
| O=C(/C=C(O)/C=C/c1ccc(O)c(O)c1)/C=C/c1ccc(O)c(O)c1 | 0.7 | 1.1 | 4.1 | 17 | – | – |
| COc1cc(/C=C/C(=O)/C=C/c2ccc(O)c(OC)c2)ccc1O | 37 | 1.2 | 8.5 | 1.4 | – | – |
| O=C1/C(=C/c2ccc(O)c(O)c2)COC/C1=C\c1ccc(O)c(O)c1 | 0.2 | 0.9 | 15 | 10 | – | – |
| O=C(/C=C/c1ccc(O)c(O)c1)CCc1ccccc1 | > 100 | 1 | 30 | 15 | – | – |
| O=C(/C=C/c1ccc(O)cc1)CC(=O)/C=C/c1ccc(O)cc1 [BISDEMETHOXYCURCUMIN] | > 100 | 0.9 | 8.5 | 13 | – | – |
| O=C(/C=C/c1ccc(O)c(O)c1)c1ccc(O)cc1 | 1.3 | 1.6 | 5.9 | 4.4 | – | – |
| COc1cc(/C=C/C(=O)CC(=O)/C=C/c2ccc(O)c(OC)c2)ccc1O [CURCUMIN] | 30 | 1 | 16 | 7.4 | – | – |
| O=C(/C=C/c1ccc(O)c(O)c1)c1cccc(C(=O)/C=C/c2ccc(O)c(O)c2)c1 | 0.8 | 1.2 | 5.8 | 5 | – | – |
| Nc1nc[nH]n1 [AMITROLE] | – | 1.1 | 100 | 100 | 0.17 | – |
| O=C1/C(=C/c2ccc(O)c(O)c2)CC/C1=C\c1ccc(O)c(O)c1 | 1 | 4 | 17 | 15 | – | – |
| COc1ccc(/C=C/C(=O)/C=C/c2ccc(OC)c(OC)c2)cc1OC | > 100 | 1.1 | 6.7 | 4.1 | – | – |
| O=C1/C(=C/c2ccc(O)c(O)c2)CNC/C1=C\c1ccc(O)c(O)c1 | 0.2 | 1.4 | 32 | 21 | – | – |
| O=C1/C(=C/c2ccc(O)c(O)c2)CCC/C1=C\c1ccc(O)c(O)c1 | 0.9 | 1.4 | 8.9 | 7.4 | – | – |
| O=C1/C(=C/c2ccc(O)c(O)c2)CSC/C1=C\c1ccc(O)c(O)c1 | 0.2 | 1.1 | 3.9 | 4 | – | – |
| COc1cc(/C=C2\CCC/C(=C\c3ccc(O)c(OC)c3)C2=O)ccc1O [CYCLOVALONE] | > 100 | 1.8 | 6.7 | 2.4 | – | – |
| O=C(/C=C/c1ccc(O)cc1)/C=C/c1ccc(O)cc1 | > 100 | 1.1 | 7.4 | 1.6 | – | – |
| O=C(/C=C(O)/C=C/c1ccccc1)/C=C/c1ccccc1 | > 100 | 0.8 | 29 | 41 | – | – |
| O=C1/C(=C/c2ccc(O)c(O)c2)Cc2ccccc21 | – | 5.1 | 9.2 | 5.5 | – | 86 |
| O=C(/C=C/c1ccc(O)c(O)c1)/C=C/c1ccc(O)c(O)c1 | 0.6 | 1.1 | 21 | 38 | – | – |
| O=C(/C=C/c1ccc(O)c(O)c1)c1ccccc1 | 2.3 | 1.3 | 3.1 | 1.7 | – | – |
| O=C1C(=Cc2ccc(O)c(O)c2)C(=O)c2ccccc21 | 3 | 2 | 50 | 32 | – | – |
| COc1ccc(/C=C/C(=O)/C=C(O)/C=C/c2ccc(OC)c(OC)c2)cc1OC | > 100 | 1.4 | 2 | 4.1 | – | – |
| COc1cc([C@@H]2c3cc4c(cc3[C@@H](O[C@@H]3O[C@@H]5CO[C@@H](C)O[C@H]5[C@H](O)[C@H]3O)[C@H]3COC(=O)[C@H]23)OCO4)cc(OC)c1O [ETOPOSIDE] | – | – | 0.1 | 0.08 | – | – |
| O=C(/C=C/c1ccc(O)cc1)c1ccc(O)cc1O [ISOLIQUIRITIGENIN] | > 100 | 1.7 | 12 | 7.4 | – | – |
| O=C(/C=C/c1ccc(O)cc1)c1cccc(C(=O)/C=C/c2ccc(O)cc2)c1 | 30 | 1.2 | 22 | 35 | – | – |
| O=C(/C=C/c1ccc(O)c(O)c1)c1ccc(O)cc1O [BUTEIN] | 20 | 2.2 | 9.1 | 5.3 | – | – |
| CC[C@@]1(O)C(=O)OCc2c1cc1n(c2=O)Cc2cc3ccccc3nc2-1 [CAMPTOTHECIN] | > 100 | 3.5 | 0.006 | 0.01 | – | – |

Source: ChEMBL document CHEMBL1131129, “Geometrically and conformationally restrained cinnamoyl compounds as inhibitors of HIV-1 integrase: synthesis, biological evaluation, and molecular modeling” (J Med Chem, 1998)
